Assay results: article PMC12926890 (Molecular pharmaceutics, 2024)

Key:
Assay type in all cases: cell-based, human
[1] = tested on: hCMEC/D3 monolayers; assay: F-Aβ42 intracellular accumulation by confocal microscopy; conditions: 1 μM SB203580 30 min, then 60 min with 1 μM F-Aβ42
How it was run: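 Monolayers were grown on collagen-coated 8-well chambered slides, cultured 5−7 days at 37 °C and 5% CO₂, then held in 1% serum medium overnight. They received 1 μM p38 inhibitor for 30 min, then 1 μM FITC-Aβ₄₂ for 60 min. Cells were washed three times with ice-cold PBS, fixed in 4% paraformaldehyde for 20 min at room temperature, and DAPI-stained (300 nM, 10 min). They were then mounted and imaged by confocal SIM super-resolution.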

[2] = tested on: hCMEC/D3 monolayers; assay: F-Aβ42 cellular uptake by flow cytometry; conditions: 1 μM SB203580 30 min, then 60 min with 1 μM F-Aβ42
How it was run: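 hCMEC/D3 monolayers grown on collagen-coated 6-well plates, seeded at about 25,000 cells/cm², cultured 5−7 days at 37 °C and 5% CO₂ to confluency, then moved to 1% serum medium the day before. Cells were pretreated 30 min with 1 μM p38 inhibitor, then exposed 60 min to 1 μM FITC-Aβ₄₂. Read-out was the median fluorescence intensity of the cell population by flow cytometry, compared by unpaired two-tailed t test.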

[3] = tested on: p38 MAPK; assay: RPPA proteomics assay of p38 phosphorylation; conditions: BBB endothelial (hCMEC/D3) cells exposed to Aβ42

Q: For `C[S+]([O-])c1ccc(-c2nc(-c3ccncc3)c(-c3ccc(F)cc3)[nH]2)cc1` (stereo not drawn) [SB203580], which “fluorescent intensity of F-Aβ42 in the cytoplasm (confocal microscopy)” value [1] is on record?
A: substantial reduction

Q: And the “F-Aβ42 uptake by hCMEC/D3 cells (flow cytometry, MFI)” value [2]?
A: significantly reduced

Q: Which “p38 MAPK kinase activation (RPPA)” value [3] does the source give for “Aβ42: unlabeled amyloid-β 42 peptide custom synthesized by AAPPTec” here?
A: significantly activated
